{
  "source": "ChEMBL document CHEMBL2202955",
  "about": "“Identification of Potent, Selective, Cell-Active Inhibitors of the Histone Lysine Methyltransferase EZH2” (ACS Med Chem Lett, 2012)",
  "key": {"[1]": {"molecular_target": "Histone-lysine N-methyltransferase SUV39H2 (Homo sapiens, UniProt Q9H5I1)", "sequence (Q9H5I1 whole entry)": "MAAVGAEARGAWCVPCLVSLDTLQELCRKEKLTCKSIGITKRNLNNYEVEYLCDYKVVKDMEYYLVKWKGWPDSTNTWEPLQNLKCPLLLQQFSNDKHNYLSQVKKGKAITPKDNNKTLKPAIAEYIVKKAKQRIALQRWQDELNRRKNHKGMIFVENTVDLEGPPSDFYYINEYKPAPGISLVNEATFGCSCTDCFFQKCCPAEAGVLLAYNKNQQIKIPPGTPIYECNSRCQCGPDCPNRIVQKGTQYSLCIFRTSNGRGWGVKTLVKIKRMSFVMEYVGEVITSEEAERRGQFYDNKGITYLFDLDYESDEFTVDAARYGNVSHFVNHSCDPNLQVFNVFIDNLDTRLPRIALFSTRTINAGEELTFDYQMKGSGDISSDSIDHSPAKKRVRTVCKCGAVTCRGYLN", "assay": "Inhibition of SUV39H2 using histone H3 as substrate preincubated for 10 mins followed by addition of [3H]SAM and incubated for 60 mins", "in_short": "(§1)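 Panel of methyltransferases tested for selectivity. […] Values are the mean of at least two independent replicates.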"}, "[2]": {"molecular_target": "Protein arginine N-methyltransferase 3 (Homo sapiens, UniProt O60678)", "sequence (O60678 whole entry)": "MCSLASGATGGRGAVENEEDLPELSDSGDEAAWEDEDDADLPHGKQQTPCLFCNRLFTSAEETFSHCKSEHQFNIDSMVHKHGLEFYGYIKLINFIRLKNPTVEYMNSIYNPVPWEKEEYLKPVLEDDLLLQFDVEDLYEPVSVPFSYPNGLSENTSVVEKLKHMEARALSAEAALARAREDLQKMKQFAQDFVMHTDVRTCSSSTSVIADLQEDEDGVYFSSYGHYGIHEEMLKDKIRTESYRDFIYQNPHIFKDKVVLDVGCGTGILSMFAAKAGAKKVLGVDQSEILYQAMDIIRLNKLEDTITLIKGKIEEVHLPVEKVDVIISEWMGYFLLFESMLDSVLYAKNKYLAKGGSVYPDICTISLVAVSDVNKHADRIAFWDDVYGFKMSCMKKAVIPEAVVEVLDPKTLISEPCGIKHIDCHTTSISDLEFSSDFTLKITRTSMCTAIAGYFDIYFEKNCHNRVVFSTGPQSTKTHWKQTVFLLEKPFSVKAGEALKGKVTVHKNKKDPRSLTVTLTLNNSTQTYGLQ", "assay": "Inhibition of PRMT3 using histone H3 as substrate preincubated for 10 mins followed by addition of [3H]SAM and incubated for 60 mins", "in_short": "as §1"}, "[3]": {"molecular_target": "DNA (cytosine-5)-methyltransferase 3A (Homo sapiens, UniProt Q9Y6K1)", "sequence (Q9Y6K1 whole entry, looked up)": "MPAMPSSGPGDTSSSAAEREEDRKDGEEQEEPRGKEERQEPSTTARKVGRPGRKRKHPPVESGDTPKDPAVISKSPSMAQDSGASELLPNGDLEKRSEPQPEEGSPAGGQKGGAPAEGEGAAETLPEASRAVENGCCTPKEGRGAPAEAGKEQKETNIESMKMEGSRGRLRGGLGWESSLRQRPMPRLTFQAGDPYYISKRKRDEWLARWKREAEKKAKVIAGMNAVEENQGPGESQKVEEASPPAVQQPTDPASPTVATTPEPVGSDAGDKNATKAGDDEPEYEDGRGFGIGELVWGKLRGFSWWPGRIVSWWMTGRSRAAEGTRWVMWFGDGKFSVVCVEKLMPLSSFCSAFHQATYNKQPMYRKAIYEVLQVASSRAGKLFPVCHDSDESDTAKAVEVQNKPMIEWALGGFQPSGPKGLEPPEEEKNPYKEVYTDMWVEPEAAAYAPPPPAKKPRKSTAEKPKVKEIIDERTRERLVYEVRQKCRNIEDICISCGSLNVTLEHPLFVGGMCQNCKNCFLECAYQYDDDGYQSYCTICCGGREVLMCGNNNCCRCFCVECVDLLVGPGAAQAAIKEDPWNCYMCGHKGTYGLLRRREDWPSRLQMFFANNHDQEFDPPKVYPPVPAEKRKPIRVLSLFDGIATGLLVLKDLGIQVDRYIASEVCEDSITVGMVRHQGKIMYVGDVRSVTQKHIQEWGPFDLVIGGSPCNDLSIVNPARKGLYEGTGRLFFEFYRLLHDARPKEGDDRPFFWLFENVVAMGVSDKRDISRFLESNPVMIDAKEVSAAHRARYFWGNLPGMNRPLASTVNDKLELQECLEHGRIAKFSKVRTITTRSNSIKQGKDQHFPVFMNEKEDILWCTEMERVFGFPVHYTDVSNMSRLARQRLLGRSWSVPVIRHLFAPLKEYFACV", "assay": "Inhibition of DNMT3a using lambda DNA as substrate preincubated for 10 mins followed by addition of [3H]SAM and incubated for 60 mins", "in_short": "as §1"}, "[4]": {"molecular_target": "T1, Histone-lysine N-methyltransferase SUV39H1 (Homo sapiens, UniProt O43463)", "T1 sequence (O43463 whole entry)": "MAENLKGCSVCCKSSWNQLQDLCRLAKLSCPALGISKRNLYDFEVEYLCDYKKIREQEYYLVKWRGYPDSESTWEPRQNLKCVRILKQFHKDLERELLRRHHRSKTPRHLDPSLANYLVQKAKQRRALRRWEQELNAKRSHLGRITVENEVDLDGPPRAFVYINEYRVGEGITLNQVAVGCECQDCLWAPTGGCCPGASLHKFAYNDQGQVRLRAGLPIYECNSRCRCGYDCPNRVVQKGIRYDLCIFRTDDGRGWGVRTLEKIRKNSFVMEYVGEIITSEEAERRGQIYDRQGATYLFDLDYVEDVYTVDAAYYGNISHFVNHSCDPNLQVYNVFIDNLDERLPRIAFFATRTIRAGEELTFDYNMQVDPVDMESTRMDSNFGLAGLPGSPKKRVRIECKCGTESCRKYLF", "assay": "Inhibition of SUV39H1 using histone H3 as substrate preincubated for 10 mins followed by addition of [3H]SAM and incubated for 60 mins", "in_short": "as §1"}, "[5]": {"molecular_target": "T2, Histone-lysine N-methyltransferase SETMAR (Homo sapiens, UniProt Q53H47)", "T2 sequence (Q53H47 whole entry)": "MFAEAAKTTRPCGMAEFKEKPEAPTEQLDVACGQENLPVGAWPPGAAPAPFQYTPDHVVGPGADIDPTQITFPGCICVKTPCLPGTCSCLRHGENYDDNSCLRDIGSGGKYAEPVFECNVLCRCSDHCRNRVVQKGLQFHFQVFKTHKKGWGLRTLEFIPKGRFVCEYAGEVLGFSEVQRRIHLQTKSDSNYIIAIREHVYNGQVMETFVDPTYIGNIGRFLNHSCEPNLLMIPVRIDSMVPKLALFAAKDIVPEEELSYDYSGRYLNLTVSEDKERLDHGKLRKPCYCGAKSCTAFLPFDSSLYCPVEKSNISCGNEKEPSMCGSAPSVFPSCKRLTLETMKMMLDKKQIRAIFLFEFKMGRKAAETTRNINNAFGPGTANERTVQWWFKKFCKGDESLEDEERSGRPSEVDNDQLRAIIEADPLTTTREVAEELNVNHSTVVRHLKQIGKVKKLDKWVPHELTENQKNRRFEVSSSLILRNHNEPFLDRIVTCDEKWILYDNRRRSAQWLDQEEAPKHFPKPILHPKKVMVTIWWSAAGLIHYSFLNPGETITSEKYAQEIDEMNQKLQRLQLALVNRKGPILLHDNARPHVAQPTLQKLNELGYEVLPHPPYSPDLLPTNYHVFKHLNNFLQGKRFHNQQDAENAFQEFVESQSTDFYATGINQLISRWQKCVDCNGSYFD", "assay": "Inhibition of SETMAR using histone H3 as substrate preincubated for 10 mins followed by addition of [3H]SAM and incubated for 60 mins", "in_short": "as §1"}, "[6]": {"molecular_target": "T3, Histone-lysine N-methyltransferase EZH2 (Homo sapiens, UniProt Q15910)", "assay": "Inhibition of EZH2-mediated nuclear H3K27 methylation in human HCC1806 cells after 72 hrs by immunofluorescence analysis", "format": "cell-based", "in_short": "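HCC1806 breast cancer cells were exposed to compound for 72 h. Nuclear H3K27me3 was quantified by an immunofluorescence imaging assay and normalized to total H3. Values are the mean of at least three independent replicates.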"}, "[7]": {"molecular_target": "EZH2/SUZ12/EED/RBBP7/RBBP4", "assay": "Inhibition of PRC2 complex of FLAG-EZH2, EED, SUZ12, AEBP2 and RbAp48 using histone H3 peptide (21 to 44) as substrate and [3H]SAM after 1 hr", "format": "protein-complex assay"}, "[8]": {"molecular_target": "DNA (cytosine-5)-methyltransferase 1 (Homo sapiens, UniProt P26358)", "sequence (P26358 whole entry)": "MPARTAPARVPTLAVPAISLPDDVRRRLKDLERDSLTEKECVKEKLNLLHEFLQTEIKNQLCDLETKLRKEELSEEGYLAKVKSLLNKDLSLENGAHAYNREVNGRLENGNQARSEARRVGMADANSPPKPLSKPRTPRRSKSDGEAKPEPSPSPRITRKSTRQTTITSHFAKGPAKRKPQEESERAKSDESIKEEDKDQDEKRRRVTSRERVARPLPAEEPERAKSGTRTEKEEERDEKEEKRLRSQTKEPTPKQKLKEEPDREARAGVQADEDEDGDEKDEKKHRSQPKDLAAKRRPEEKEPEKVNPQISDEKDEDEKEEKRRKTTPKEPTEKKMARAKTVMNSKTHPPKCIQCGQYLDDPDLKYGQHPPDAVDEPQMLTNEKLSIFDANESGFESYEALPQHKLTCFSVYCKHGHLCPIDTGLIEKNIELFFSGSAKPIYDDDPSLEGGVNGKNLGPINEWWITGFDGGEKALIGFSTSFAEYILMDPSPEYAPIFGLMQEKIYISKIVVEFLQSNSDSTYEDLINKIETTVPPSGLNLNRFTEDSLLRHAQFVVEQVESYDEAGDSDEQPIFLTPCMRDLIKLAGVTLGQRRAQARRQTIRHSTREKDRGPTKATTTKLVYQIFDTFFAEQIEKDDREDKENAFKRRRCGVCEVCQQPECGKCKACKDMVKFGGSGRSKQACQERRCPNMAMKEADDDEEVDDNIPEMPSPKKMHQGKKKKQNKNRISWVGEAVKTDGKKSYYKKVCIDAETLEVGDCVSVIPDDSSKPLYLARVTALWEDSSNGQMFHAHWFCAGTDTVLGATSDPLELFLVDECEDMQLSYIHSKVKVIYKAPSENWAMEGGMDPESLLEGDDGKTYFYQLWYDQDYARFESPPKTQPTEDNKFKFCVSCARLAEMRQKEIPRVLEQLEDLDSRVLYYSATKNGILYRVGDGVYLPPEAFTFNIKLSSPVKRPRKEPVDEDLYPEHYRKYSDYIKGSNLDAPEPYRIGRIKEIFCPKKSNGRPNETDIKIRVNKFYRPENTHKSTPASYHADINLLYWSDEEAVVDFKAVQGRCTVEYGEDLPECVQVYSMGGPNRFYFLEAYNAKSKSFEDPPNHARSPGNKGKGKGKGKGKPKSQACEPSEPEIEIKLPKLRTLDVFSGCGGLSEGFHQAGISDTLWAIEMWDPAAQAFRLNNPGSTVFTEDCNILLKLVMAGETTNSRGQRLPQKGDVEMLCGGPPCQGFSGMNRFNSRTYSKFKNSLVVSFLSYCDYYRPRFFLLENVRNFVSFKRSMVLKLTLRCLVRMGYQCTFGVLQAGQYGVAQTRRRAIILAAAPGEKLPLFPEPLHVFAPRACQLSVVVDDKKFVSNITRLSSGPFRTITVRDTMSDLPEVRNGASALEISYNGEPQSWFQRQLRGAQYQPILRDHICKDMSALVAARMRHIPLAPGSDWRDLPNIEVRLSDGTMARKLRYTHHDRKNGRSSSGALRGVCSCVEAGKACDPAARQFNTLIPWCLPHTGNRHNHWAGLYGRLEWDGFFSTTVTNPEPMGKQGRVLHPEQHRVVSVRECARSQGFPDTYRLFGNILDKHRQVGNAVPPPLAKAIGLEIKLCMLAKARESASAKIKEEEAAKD", "assay": "Inhibition of DNMT1 using polydi-dc as substrate preincubated for 10 mins followed by addition of [3H]SAM and incubated for 60 mins", "in_short": "as §1"}, "[9]": {"molecular_target": "Histone-lysine N-methyltransferase 2C (Homo sapiens, UniProt Q8NEZ4)", "assay": "Inhibition of MLL3 using core histone as substrate preincubated for 10 mins followed by addition of [3H]SAM and incubated for 60 mins", "in_short": "as §1"}, "[10]": {"molecular_target": "Histone-lysine N-methyltransferase 2B (Homo sapiens, UniProt Q9UMN6)", "assay": "Inhibition of MLL4 using core histone as substrate preincubated for 10 mins followed by addition of [3H]SAM and incubated for 60 mins", "in_short": "as §1"}, "[11]": {"molecular_target": "Histone-lysine N-methyltransferase 2A (Homo sapiens, UniProt Q03164)", "assay": "Inhibition of MLL1 using core histone as substrate preincubated for 10 mins followed by addition of [3H]SAM and incubated for 60 mins", "in_short": "as §1"}, "[12]": {"molecular_target": "Histone-lysine N-methyltransferase 2D (Homo sapiens, UniProt O14686)", "assay": "Inhibition of MLL2 using core histone as substrate preincubated for 10 mins followed by addition of [3H]SAM and incubated for 60 mins", "in_short": "as §1"}, "[13]": {"molecular_target": "T3, Histone-lysine N-methyltransferase EZH2", "assay": "Inhibition of EZH2-mediated proliferation of human DU145 cells after 6 days by chemiluminescence analysis", "format": "cell-based", "details": "DU-145"}, "[14]": {"molecular_target": "T3, Histone-lysine N-methyltransferase EZH2", "assay": "Inhibition of EZH2-mediated proliferation of human […] cells after 6 days by chemiluminescence analysis", "format": "cell-based"}, "[15]": {"molecular_target": "T3, Histone-lysine N-methyltransferase EZH2", "assay": "Inhibition of EZH2-mediated proliferation of human ZR-75-1 cells after 6 days by chemiluminescence analysis", "format": "cell-based"}, "[16]": {"molecular_target": "T3, Histone-lysine N-methyltransferase EZH2", "assay": "Inhibition of EZH2-mediated nuclear H3K27 methylation in human HCC1806 cells at >1000 nM after 72 hrs by immunofluorescence analysis", "format": "cell-based", "in_short": "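HCC1806 breast cancer cells were exposed to compound for 72 h. Nuclear H3K27me3 was quantified by an immunofluorescence imaging assay and normalized to total H3. […] Values are the mean of at least three independent replicates.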"}, "[17]": {"molecular_target": "T3, Histone-lysine N-methyltransferase EZH2", "assay": "Inhibition of EZH2-mediated proliferation of human PC3 cells after 6 days by chemiluminescence analysis", "format": "cell-based", "details": "PC-3"}, "[18]": {"molecular_target": "T3, Histone-lysine N-methyltransferase EZH2", "assay": "Inhibition of EZH2-mediated proliferation of human SKBR3 cells after 6 days by chemiluminescence analysis", "format": "cell-based", "details": "SK-BR-3"}},
  "note": "Activity calls are given as the source filed them. The calls are words filed in the database; no cut-off is given here.",
  "data": [
    {"smiles": "CCCc1cc(C)[nH]c(=O)c1CNC(=O)c1cc(-c2ccc(N3CCN(C)CC3)nc2)cc2c1cnn2C(C)C", "values": [
      {"measurement": "IC50", "setting": "[1]", "result": "> 100", "unit": "µM"},
      {"measurement": "IC50", "setting": "[2]", "result": 54, "unit": "µM"},
      {"measurement": "IC50", "setting": "[3]", "result": "> 100", "unit": "µM"},
      {"measurement": "IC50", "setting": "[4]", "result": "> 100", "unit": "µM"},
      {"measurement": "IC50", "setting": "[5]", "result": "> 100", "unit": "µM"},
      {"measurement": "IC50", "setting": "[6]", "result": 0.079, "unit": "µM"},
      {"measurement": "IC50", "setting": "[7]", "result": 0.004, "unit": "µM"},
      {"measurement": "IC50", "setting": "[8]", "result": 121, "unit": "µM"}
    ]},
    {"smiles": "CCCc1cc(C)[nH]c(=O)c1CNC(=O)c1cc(-c2ccnc(N3CCN(C)CC3)c2)cc2c1cnn2C(C)C", "values": [
      {"measurement": "IC50", "setting": "[1]", "result": 123, "unit": "µM"},
      {"measurement": "IC50", "setting": "[2]", "result": 74, "unit": "µM"},
      {"measurement": "IC50", "setting": "[9]", "result": "> 100", "unit": "µM"},
      {"measurement": "IC50", "setting": "[3]", "result": "> 100", "unit": "µM"},
      {"measurement": "IC50", "setting": "[10]", "result": "> 100", "unit": "µM"},
      {"measurement": "IC50", "setting": "[11]", "result": "> 100", "unit": "µM"},
      {"measurement": "IC50", "setting": "[4]", "result": "> 100", "unit": "µM"},
      {"measurement": "IC50", "setting": "[5]", "result": "> 100", "unit": "µM"},
      {"measurement": "IC50", "setting": "[6]", "result": 0.174, "unit": "µM"},
      {"measurement": "IC50", "setting": "[12]", "result": "> 100", "unit": "µM"},
      {"measurement": "IC50", "setting": "[7]", "result": 0.004, "unit": "µM"},
      {"measurement": "IC50", "setting": "[8]", "result": "> 100", "unit": "µM"}
    ]},
    {"smiles": "Cc1cc(C)c(CNC(=O)c2cc(-c3ccc(N4CCN(C)CC4)nc3)cc3c2cnn3C(C)C)c(=O)[nH]1", "values": [
      {"measurement": "IC50", "setting": "[1]", "result": "> 100", "unit": "µM"},
      {"measurement": "inhibition", "setting": "[13]", "result": "Active"},
      {"measurement": "IC50", "setting": "[2]", "result": "> 100", "unit": "µM"},
      {"measurement": "inhibition", "setting": "[14]", "result": "Active"},
      {"measurement": "IC50", "setting": "[3]", "result": "> 100", "unit": "µM"},
      {"measurement": "inhibition", "setting": "[15]", "result": "Active"},
      {"measurement": "IC50", "setting": "[4]", "result": "> 100", "unit": "µM"},
      {"measurement": "inhibition", "setting": "[16]", "result": "> 90", "unit": "%"},
      {"measurement": "IC50", "setting": "[5]", "result": "> 100", "unit": "µM"},
      {"measurement": "IC50", "setting": "[6]", "result": 0.324, "unit": "µM"},
      {"measurement": "inhibition", "setting": "[6]", "result": "Dose-dependent effect"},
      {"measurement": "inhibition", "setting": "[17]", "result": "Active"},
      {"measurement": "IC50", "setting": "[7]", "result": 0.02, "unit": "µM"},
      {"measurement": "IC50", "setting": "[8]", "result": "> 100", "unit": "µM"},
      {"measurement": "inhibition", "setting": "[18]", "result": "Active"}
    ]}
  ]
}
